Compound activity as filed in PubChem.
TAAR1 ag: human TAAR1 agonists, primary screen, Fluo-8 calcium fluorescence, CHO RD-HGA16 cells | Trace amine-associated receptor 1 (Homo sapiens), Q96RJ0 | vehicle wells 0%, saturating PEA agonist 100% | activation, % at 3 µM | actives 0.99% (n = 360,000) | AID 624467, 2012;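 active = activation above the mean activation of all test compounds in the run plus 3 SD, cut at about 38% in these data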
Target sequence (Q96RJ0 whole entry, looked up): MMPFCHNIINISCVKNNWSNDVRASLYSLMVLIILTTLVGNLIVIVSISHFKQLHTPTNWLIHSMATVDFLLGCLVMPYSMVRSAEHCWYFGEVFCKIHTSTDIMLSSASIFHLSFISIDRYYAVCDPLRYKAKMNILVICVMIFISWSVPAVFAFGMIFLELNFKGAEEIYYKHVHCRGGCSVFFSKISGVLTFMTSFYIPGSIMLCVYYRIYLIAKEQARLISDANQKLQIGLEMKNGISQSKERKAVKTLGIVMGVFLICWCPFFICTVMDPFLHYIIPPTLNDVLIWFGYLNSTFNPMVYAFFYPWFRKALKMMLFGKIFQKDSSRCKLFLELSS
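Benchmarks: low control DMSO, high control PEA (EC100); System: CHO RD-HGA16 cells carrying human TAAR1 plus Gα16; Detection: Fluo-8 fluorescence, 5 s baseline then 140 s kinetic read; Schedule: 17-24 h plating, Fluo-8 75 min 37 °C, 30 min RT; Read-out basis: % activation from peak over basal fluorescence ratio, DMSO-to-PEA scaled.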
TAAR1 antag: human TAAR1 antagonists, primary screen, Fluo-8 calcium fluorescence, CHO RD-HGA16 cells; Trace amine-associated receptor 1 (Homo sapiens), Q96RJ0; antagonist; inhibition, % at 3 µM; actives 1.5% (n = 360,000); AID 624466, 2012;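 active = inhibition above a per-plate cutoff, the mean inhibition of test compounds on that plate plus 3 SD, cut at about 49% in these data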
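Material: RD-HGA16 CHO cells with stable hTAAR1 and Gα16; Dosing: single nominal final test compound concentration of 3 µM; Schedule: seeding 17-24 h prior, 75-min 37 °C, 30-min RT dye loading; Detection: kinetic Fluo-8 calcium fluorescence measurement; Measure: % inhibition from peak post-agonist over basal fluorescence ratio; Benchmarks: vehicle and agonist controls.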
OXTR potentiate: human OXTR potentiators, primary screen, fluorescence, CHO-OTR cells, Fluo-8 calcium. Fluo-8 calcium fluorescence, potentiator mode; 0% = oxytocin EC15, 100% = EC100. AID 2445, 2010. activation, % at 3 µM. actives 0.061% (n = 320,000). Oxytocin receptor (Homo sapiens), P30559;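 active = activation above that plate's cutoff, the mean activation of tested compounds plus 3 SD, cut at about 6.6% in these data, passing the limit was not always enough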
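Assay system: CHO-OTR cells, human receptor / Also added: oxytocin at about EC15, sub-maximal agonist stimulus / Dosing: single dose, 3.0 µM nominal final compound concentration / Incubation: 6 min pre-incubation, 100 s read / Technique: Fluo-8 calcium dye fluorescence / Read-out: % activation vs EC15 and EC100 oxytocin / Benchmarks: EC15 oxytocin low, 75 nM oxytocin high / Replicates: singlicate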
OXTR agonist: human OXTR agonists, primary screen, fluorescence, CHO-OTR cells, Fluo-8 calcium; Oxytocin receptor (Homo sapiens), P30559; Fluo-8 calcium fluorescence; normalized: DMSO 0%, oxytocin 100%; activation, % at 3 µM; actives 0.32% (n = 320,000); AID 2435, 2010;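 active = activation above the mean of all tested compounds plus 3 SD, cutoff set per screening run, cut at about 20% in these data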;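 also: peak over basal fluorescence ratio from a 100 s FLIPR kinetic read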
V1aR counter: agonists of human V1a receptor, primary screen, counter-screen for OXTR agonist project, fluorescence, CHO-V1R cells; Fluo-8 calcium fluorescence, agonist mode; 0% DMSO, 100% 3 nM vasopressin; actives 0.25% (n = 320,000); activation, % at 3 µM;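 active = activation above the mean activation of all tested compounds plus 3 SD, per screening run, cut at about 20% in these data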;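 also: signal is peak over basal fluorescence ratio across a 100 second FLIPR read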
Target sequence (P37288 whole entry, looked up): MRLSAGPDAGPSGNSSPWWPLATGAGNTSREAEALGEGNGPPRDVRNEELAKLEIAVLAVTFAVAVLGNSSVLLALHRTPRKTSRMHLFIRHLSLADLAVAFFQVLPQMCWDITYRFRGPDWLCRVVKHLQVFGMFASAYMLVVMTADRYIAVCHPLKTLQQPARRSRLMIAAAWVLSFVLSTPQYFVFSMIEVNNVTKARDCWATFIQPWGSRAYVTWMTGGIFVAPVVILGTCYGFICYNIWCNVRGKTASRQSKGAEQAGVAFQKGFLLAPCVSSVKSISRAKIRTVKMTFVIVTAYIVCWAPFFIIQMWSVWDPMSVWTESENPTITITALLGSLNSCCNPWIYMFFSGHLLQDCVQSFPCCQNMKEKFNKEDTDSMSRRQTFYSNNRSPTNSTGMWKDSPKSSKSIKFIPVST
V1aR agonist cf: V1a receptor agonists, calcium signal, confirmation, Fluo-8 calcium fluorescence, CHO-V1R cells | shares compounds with V1aR counter | agonist | activation, % at 3 µM | actives 20% (n = 180);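 active = average activation exceeds primary screen hit cutoff, cut at about 21% in these data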;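 also: peak over basal fluorescence ratio during a 100 s FLIPR read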
OXTR ag counter: human OXTR agonists, counter-screen for V1R agonist project, fluorescence, CHO-OTR cells, triplicate. Fluo-8 calcium fluorescence. actives 10% (n = 180). activation, % at 3 µM. shares compounds with V1aR counter;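 active = mean activation over three repeats above the cutoff from the earlier oxytocin receptor agonist screen, cut at about 20% in these data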;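 also: peak over minimum fluorescence ratio within a 100 second FLIPR read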
TAAR1 ag conf: human TAAR1 agonists, retest of hits, confirmation, Fluo-8 calcium fluorescence, CHO RD-HGA16 cells; shares compounds with TAAR1 ag; scaled: DMSO 0%, maximal phenethylamine 100%; activation, % at 3 µM; actives 82% (n = 2,400); AID 651783, 2012;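 active = activation above a cutoff set at the run's mean compound activation plus 3 SD, cut at about 39% in these data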
Ga16 nonsel ag: nonselective calcium mobilization agonists, CHO-Ga16 cells, counter-screen for hTAAR1 agonist project, cell-based, fluorescence, CHO-Ga16 parental line; activation, % at 3 µM; Fluo-8 calcium fluorescence; normalized to maximal ATP response, DMSO zero; shares compounds with TAAR1 ag; actives 50% (n = 2,400); AID 651787, 2012;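 active = activation above the run cutoff, the mean activation over all tested wells plus 3 SD, cut at about 12% in these data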
TAAR1 desensitize: TAAR1 desensitization by agonist hits, confirmation, counter-screen for TAAR1 agonist project, cell-based, fluorescence, tachyphylaxis. shares compounds with TAAR1 ag. CHO RD-HGA16 hTAAR1, Fluo-8 calcium, beta-PEA response inhibition. inhibition, % at 3 µM. actives 46% (n = 2,400). AID 651951, 2012;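 active = inhibition above the run cutoff, the mean inhibition of all test compounds plus 3 SD, cut at about 49% in these data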;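 also: beta-PEA stimulus applied at its EC80; loss of beta-PEA calcium signal after compound pretreatment read as receptor desensitization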
Ga16 nonsel ant: inhibition of ATP-evoked calcium response in CHO-Ga16 cells, counter-screen for TAAR1 agonist project, cell-based, fluorescence. shares compounds with TAAR1 ag. CHO-Ga16 ATP-induced calcium, Fluo-8 fluorescence. inhibition, % at 3 µM. actives 39% (n = 2,400). AID 651952, 2012;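 active = inhibition above the plate's mean compound inhibition plus 3 SD, computed per plate, cut at about 22% in these data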
Numbers stand for hits. Most compounds without a hit are left out; they make up all but 2.3% or so of the library.

What do the screens show for `O=C(/C=C/c1ccc(F)cc1)NC(=S)NNC(=O)[C@H]1C[C@@H]1c1ccccc1`?
TAAR1 ag: 132.0; TAAR1 antag: 81.9; OXTR potentiate: inactive; OXTR agonist: inactive; V1aR counter: 26.2; V1aR agonist cf: inactive; OXTR ag counter: inactive; TAAR1 ag conf: 88.0; Ga16 nonsel ag: 98.5; TAAR1 desensitize: 71.9; Ga16 nonsel ant: 66.5

How did Cc1ccc(OC(=O)c2cccc(S(=O)(=O)N3CCCC3)c2)c(-n2nc3ccccc3n2)c1 do in these assays?
TAAR1 ag: inactive; TAAR1 antag: inactive; OXTR potentiate: inactive; OXTR agonist: inactive; V1aR counter: inactive

How did Cn1c2ccccc2c(=O)c2c(=O)n(C3CCCCC3)c(-c3cccs3)nc21 do in these assays?
TAAR1 ag: 53.5; TAAR1 antag: inactive; OXTR potentiate: inactive; OXTR agonist: inactive; V1aR counter: 20.8; V1aR agonist cf: 51.0; OXTR ag counter: 32.6; TAAR1 ag conf: 104.4; Ga16 nonsel ag: 74.7; TAAR1 desensitize: 60.9; Ga16 nonsel ant: 21.6

How did Cc1ccccc1C(=O)NNC(=S)NC(=O)COc1ccccc1 do in these assays?
TAAR1 ag: inactive; TAAR1 antag: inactive; OXTR potentiate: inactive; OXTR agonist: inactive; V1aR counter: inactive

How did C#CCOCCOCCOCCNc1nc(N2CCN(C(=O)CCCCCCCCCCNC(=O)Cn3cc(CCCCCN)nn3)CC2)nc(N2CCN(C(=O)CCCCCCCCCCNC(=O)Cn3cc(C[C@@H](C)O)nn3)CC2)n1 do in these assays?
OXTR potentiate: inactive; OXTR agonist: inactive; V1aR counter: 26.9; V1aR agonist cf: inactive; OXTR ag counter: inactive

Results for CCc1ccc(N=Nc2ccc(O)c3[nH]cnc23)cc1 ?
TAAR1 ag: inactive; TAAR1 antag: inactive; OXTR potentiate: inactive; OXTR agonist: inactive; V1aR counter: 23.0; V1aR agonist cf: 25.6; OXTR ag counter: inactive

How did Cc1ccc(-c2c(C(=O)N/N=C/c3ccco3)nnn2-c2nonc2N)cc1 do in these assays?
TAAR1 ag: 87.5; TAAR1 antag: inactive; OXTR potentiate: inactive; OXTR agonist: inactive; V1aR counter: 28.4; V1aR agonist cf: inactive; OXTR ag counter: inactive; TAAR1 ag conf: 110.5; Ga16 nonsel ag: 78.6; TAAR1 desensitize: inactive; Ga16 nonsel ant: inactive

How did CCCCCC(=O)Nc1cc(S(=O)(=O)N2CCCCC2)ccc1N1CCOCC1 do in these assays?
TAAR1 ag: inactive; TAAR1 antag: inactive; OXTR potentiate: inactive; OXTR agonist: inactive; V1aR counter: inactive

Results for C#CCOCCOCCOCCNc1nc(N2CCN(C(=O)CCCCCCCCCCNC(=O)[C@H](CCCCN)n3cc(C)nn3)CC2)nc(N2CCN(C(=O)CCCCCCCCCCNC(=O)[C@@H]([C@H](C)O)n3cc(C)nn3)CC2)n1 ?
OXTR potentiate: inactive; OXTR agonist: inactive; V1aR counter: 30.7; V1aR agonist cf: inactive; OXTR ag counter: inactive

Results for c1ccc(Nc2ccccc2Nc2ccccn2)nc1 ?
TAAR1 ag: inactive; TAAR1 antag: inactive; OXTR potentiate: inactive; OXTR agonist: inactive; V1aR counter: 49.5; V1aR agonist cf: inactive; OXTR ag counter: inactive

What do the screens show for `COc1ccc(CCn2c(C3CCCCC3)nc3c(c(=O)c4ccccc4n3C)c2=O)cc1`?
TAAR1 ag: 111.4; TAAR1 antag: 96.4; OXTR potentiate: inactive; OXTR agonist: inactive; V1aR counter: 27.6; V1aR agonist cf: inactive; OXTR ag counter: inactive; TAAR1 ag conf: 64.9; Ga16 nonsel ag: 61.3; TAAR1 desensitize: 78.4; Ga16 nonsel ant: 64.5

Results for CC(=O)Nc1ccc(SCCC2CCCCN2C)cc1 (stereo not drawn) ?
TAAR1 ag: inactive; TAAR1 antag: inactive; OXTR potentiate: inactive; OXTR agonist: inactive; V1aR counter: inactive

What do the screens show for `Cc1n[nH]c(=O)c2c(NC(=O)CSc3nn(-c4ccccc4)c(=S)s3)oc(C)c12`?
TAAR1 ag: inactive; TAAR1 antag: inactive; OXTR potentiate: inactive; OXTR agonist: inactive; V1aR counter: inactive

How did COc1ccc(N2CC(O)=C(c3nc(-c4ccc(F)cc4)cs3)C2=N)cc1OC do in these assays?
TAAR1 ag: inactive; TAAR1 antag: inactive; OXTR potentiate: inactive; OXTR agonist: inactive; V1aR counter: inactive

Results for CCOC(=O)c1csc(NC(=O)COc2ccc(Cl)cc2Cl)n1 ?
TAAR1 ag: inactive; TAAR1 antag: inactive; OXTR potentiate: inactive; OXTR agonist: inactive; V1aR counter: 22.3; V1aR agonist cf: inactive; OXTR ag counter: inactive

Results for COc1cc(C(C)=O)ccc1OCC(=O)Nc1ccccc1N1CCCC1 ?
TAAR1 ag: inactive; TAAR1 antag: inactive; OXTR potentiate: inactive; OXTR agonist: inactive; V1aR counter: inactive

What do the screens show for `O=C(C[n+]1cc(-c2ccccc2)n2c1CCC2)Nc1nc(-c2ccccc2)cs1`?
TAAR1 ag: inactive; TAAR1 antag: inactive; OXTR potentiate: inactive; OXTR agonist: inactive; V1aR counter: inactive

Results for COc1ccc(OC)c(C2=NS(=O)(=O)N(C)C(C(=O)NCc3cccs3)=C2)c1 ?
TAAR1 ag: 43.3; TAAR1 antag: inactive; OXTR potentiate: inactive; OXTR agonist: inactive; V1aR counter: 22.0; V1aR agonist cf: inactive; OXTR ag counter: 25.0

Results for CCOc1ccc(NC(=O)CN(C)C(=O)C2CCN(c3ncnc4sc(C)c(C)c34)CC2)cc1OCC ?
TAAR1 ag: inactive; TAAR1 antag: inactive; OXTR potentiate: inactive; OXTR agonist: inactive; V1aR counter: inactive
